ChEMBL document CHEMBL4346742, “The parmodulin NRD-21 is an allosteric inhibitor of PAR1 Gq signaling with improved anti-inflammatory activity and stability” (Bioorg Med Chem, 2019)
≈ marks a conversion by molar mass, not a printed value. Calls of active or inactive are those of the source. No cut-off for these calls is given here.

Key:
[1] = biological target: T1, Proteinase-activated receptor 1 (Homo sapiens) (UniProt P25116); assay: Negative allosteric modulation of PAR1 in human EAhy926 cells assessed as reduction in TFLLRN-NH2-induced intracellular calcium mobilization at 10 uM incubated for 15 mins followed by TFLLRN-NH2 addition by Fluo-4-AM dye based fluorescence assay relative to control; format: functional, cell-based
T1 sequence (whole entry): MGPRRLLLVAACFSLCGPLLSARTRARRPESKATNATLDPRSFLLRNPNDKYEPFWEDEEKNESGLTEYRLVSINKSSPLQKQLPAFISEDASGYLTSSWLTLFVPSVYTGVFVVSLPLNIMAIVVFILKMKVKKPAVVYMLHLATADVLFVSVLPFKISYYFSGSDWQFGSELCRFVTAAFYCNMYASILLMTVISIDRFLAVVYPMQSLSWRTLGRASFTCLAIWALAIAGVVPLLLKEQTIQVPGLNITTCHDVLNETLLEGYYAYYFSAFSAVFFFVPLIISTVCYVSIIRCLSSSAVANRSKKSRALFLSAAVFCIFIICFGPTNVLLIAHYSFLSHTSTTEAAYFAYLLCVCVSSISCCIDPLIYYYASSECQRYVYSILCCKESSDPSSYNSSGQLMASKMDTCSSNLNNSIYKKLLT
Procedure, shortened: (§1)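 Adherent EA.hy926 endothelial cells in 96-well format, intracellular Ca2+ mobilization triggered by PAR1 agonist TFLLRN-NH2 at 5 µM; single-point % inhibition at 10 µM (n = 4 wells, SEM); 7-point concentration-response curves, 3 wells per concentration, pIC50 from 4-variable non-linear regression; average IC50 ± SEM over independent assays.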

[2] = biological target: T2, Proteinase-activated receptor 1 (Homo sapiens, UniProt P25116); assay: Negative allosteric modulation of PAR1 in human EAhy926 cells assessed as reduction in TFLLRN-NH2-induced intracellular calcium mobilization incubated for 15 mins followed by TFLLRN-NH2 addition by Fluo-4-AM dye based fluorescence assay; format: functional, cell-based; procedure, shortened: as §1
T2 sequence (P25116 whole entry): T1 sequence (whole entry)

[3] = biological target: T1, Proteinase-activated receptor 1 (Homo sapiens); settings: 0.316 uM
[4] = biological target: Proteinase-activated receptor 2 (Homo sapiens) (UniProt P55085); assay: Negative allosteric modulation of PAR2 in human EAhy926 cells assessed as reduction in SLIGKV-NH2-induced intracellular calcium mobilization at 0.316 to 10 uM incubated for 15 mins followed by TFLLRN-NH2 addition by Fluo-4-AM dye based fluorescence assay relative to control; format: functional, cell-based
[5] = biological target: T1, Proteinase-activated receptor 1 (Homo sapiens); assay: Reversible inhibition of PAR1 in human EAhy926 cells assessed as reduction in TFLLRN-NH2-induced intracellular calcium mobilization at 10 uM incubated for 15 mins and washed in buffer followed by TFLLRN-NH2 addition by Fluo-4-AM dye based fluorescence assay relative to control; format: functional, cell-based
[6] = biological target: T1, Proteinase-activated receptor 1 (Homo sapiens); assay: Negative allosteric modulation of PAR1 in human EAhy926 cells assessed as reduction in TFLLRN-NH2-induced intracellular calcium mobilization incubated for 15 mins followed by TFLLRN-NH2 addition by Fluo-4-AM dye based fluorescence assay relative to control; format: functional, cell-based; procedure, shortened: as §1
[7] = biological target: T1, Proteinase-activated receptor 1 (Homo sapiens); assay: Negative allosteric modulation of PAR1 in human EAhy926 cells assessed as reduction in TFLLRN-NH2-induced intracellular calcium mobilization at 31.6 uM incubated for 15 mins followed by TFLLRN-NH2 addition by Fluo-4-AM dye based fluorescence assay relative to control; format: functional, cell-based
HepG2 = assay: Cytotoxicity against human HepG2 cells assessed as reduction in cell viability; format: cell-based
Procedure, shortened: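 Human HepG2 cells; cytotoxicity reported as CC50.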

HUVEC (human) = assay: Antiinflammatory activity in human HUVEC cells assessed as inhibition of TNFalpha-induced TF expression at 10 uM preincubated for 1 hr followed by TNFalpha addition and measured after 3 hrs by qPCR analysis
[8] = Solubility in 2.5% DMSO; format: physicochemical
Procedure, shortened: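 Kinetic aqueous solubility assay with 2.5% DMSO.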

[9] = biological target: Sodium-dependent noradrenaline transporter (Homo sapiens) (UniProt P23975); assay: Inhibition of NET receptor (unknown origin) at 10 uM
[10] = biological target: T1, Proteinase-activated receptor 1 (Homo sapiens); assay: Negative allosteric modulation of PAR1 in human EAhy926 cells assessed as reduction in TFLLRN-NH2-induced intracellular calcium mobilization at 0.0316 to 3.16 uM incubated for 15 mins followed by TFLLRN-NH2 addition by Fluo-4-AM dye based fluorescence assay relative to control
[11] = Stability in human microsomes for 1 hr; format: ADME, Microsome; settings: read-out: Stability
Procedure, shortened: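 Human liver microsomes, % remaining after 1 h.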

Platelet = assay: Antiplatelet activity in human washed platelets assessed as inhibition of SFLLRN-NH2-induced platelet aggregation at 10 uM incubated for 2 mins followed by SFLLRN-NH2 addition and monitored for 5 mins by lumi-aggregometery
[12] = Stability in human plasma at 20 uM measured at 4 hrs by LC-MS analysis; format: ADME, cell-free
Procedure, shortened: (§2)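 Compound incubated in mouse or human plasma; % parent remaining at 4 h.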

[13] = biological target: Translocator protein (Rattus norvegicus) (UniProt P16257); assay: Inhibition of rat PBR at 10 uM
[14] = Stability in mouse plasma at 20 uM measured at 4 hrs by LC-MS analysis; format: ADME, cell-free; procedure, shortened: as §2
[15] = Stability in mouse plasma at 10 uM measured at 4 hrs by LC-MS analysis; format: ADME, cell-free; procedure, shortened: as §2
[16] = Stability in human plasma at 10 uM measured at 4 hrs by LC-MS analysis; format: ADME, cell-free; procedure, shortened: as §2
[17] = biological target: Beta-1 adrenergic receptor (Homo sapiens) (UniProt P08588); assay: Inhibition of beta1 adrenoceptor (unknown origin) at 10 uM by radio ligand binding assay
[18] = biological target: Beta-3 adrenergic receptor (Homo sapiens) (UniProt P13945); assay: Inhibition of beta3 adrenoceptor (unknown origin) at 10 uM by radio ligand binding assay
Sequence of Beta-3 adrenergic receptor (Homo sapiens) (P13945 whole entry, looked up): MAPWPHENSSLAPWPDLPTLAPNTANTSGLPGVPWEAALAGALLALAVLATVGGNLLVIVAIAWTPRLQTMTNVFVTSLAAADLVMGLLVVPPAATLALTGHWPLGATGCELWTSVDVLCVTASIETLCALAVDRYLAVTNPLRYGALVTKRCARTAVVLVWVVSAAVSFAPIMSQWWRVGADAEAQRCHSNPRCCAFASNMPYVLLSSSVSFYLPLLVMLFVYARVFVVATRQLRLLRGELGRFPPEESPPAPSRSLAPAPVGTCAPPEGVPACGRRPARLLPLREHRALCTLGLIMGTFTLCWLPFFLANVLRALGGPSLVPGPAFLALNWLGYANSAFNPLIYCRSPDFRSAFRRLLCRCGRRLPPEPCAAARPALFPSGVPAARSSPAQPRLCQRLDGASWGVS

Sequence of Proteinase-activated receptor 2 (Homo sapiens) (P55085 whole entry): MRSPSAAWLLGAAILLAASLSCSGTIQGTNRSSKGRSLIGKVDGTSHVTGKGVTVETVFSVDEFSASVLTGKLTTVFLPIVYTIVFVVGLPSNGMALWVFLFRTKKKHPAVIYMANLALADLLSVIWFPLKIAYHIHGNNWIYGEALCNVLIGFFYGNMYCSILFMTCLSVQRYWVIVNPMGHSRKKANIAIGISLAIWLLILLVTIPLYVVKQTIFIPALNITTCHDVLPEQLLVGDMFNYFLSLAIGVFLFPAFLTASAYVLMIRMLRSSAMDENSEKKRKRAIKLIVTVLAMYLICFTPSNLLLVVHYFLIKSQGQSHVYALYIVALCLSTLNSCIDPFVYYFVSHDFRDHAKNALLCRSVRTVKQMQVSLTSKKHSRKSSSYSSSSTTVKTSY
Sequence of Translocator protein (Rattus norvegicus) (P16257 whole entry, looked up): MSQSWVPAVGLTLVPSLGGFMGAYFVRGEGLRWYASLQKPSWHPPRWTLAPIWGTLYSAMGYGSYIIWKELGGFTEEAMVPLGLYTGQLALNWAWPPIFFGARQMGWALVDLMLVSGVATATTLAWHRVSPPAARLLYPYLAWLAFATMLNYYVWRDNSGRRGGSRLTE
Sequence of Beta-1 adrenergic receptor (Homo sapiens) (P08588 whole entry, looked up): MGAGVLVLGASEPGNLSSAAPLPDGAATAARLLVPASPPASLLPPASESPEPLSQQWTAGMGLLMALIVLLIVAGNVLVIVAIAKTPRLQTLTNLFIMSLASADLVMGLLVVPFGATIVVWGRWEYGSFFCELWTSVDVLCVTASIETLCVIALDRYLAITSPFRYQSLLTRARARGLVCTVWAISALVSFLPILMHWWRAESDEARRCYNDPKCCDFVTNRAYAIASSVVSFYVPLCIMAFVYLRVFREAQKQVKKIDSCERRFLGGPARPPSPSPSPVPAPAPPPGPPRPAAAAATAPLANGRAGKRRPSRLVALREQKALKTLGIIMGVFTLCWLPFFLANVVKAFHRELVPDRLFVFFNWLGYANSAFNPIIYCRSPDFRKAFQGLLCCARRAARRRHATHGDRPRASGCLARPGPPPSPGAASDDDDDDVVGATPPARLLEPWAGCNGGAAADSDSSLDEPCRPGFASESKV
Sequence of Sodium-dependent noradrenaline transporter (Homo sapiens) (P23975 whole entry): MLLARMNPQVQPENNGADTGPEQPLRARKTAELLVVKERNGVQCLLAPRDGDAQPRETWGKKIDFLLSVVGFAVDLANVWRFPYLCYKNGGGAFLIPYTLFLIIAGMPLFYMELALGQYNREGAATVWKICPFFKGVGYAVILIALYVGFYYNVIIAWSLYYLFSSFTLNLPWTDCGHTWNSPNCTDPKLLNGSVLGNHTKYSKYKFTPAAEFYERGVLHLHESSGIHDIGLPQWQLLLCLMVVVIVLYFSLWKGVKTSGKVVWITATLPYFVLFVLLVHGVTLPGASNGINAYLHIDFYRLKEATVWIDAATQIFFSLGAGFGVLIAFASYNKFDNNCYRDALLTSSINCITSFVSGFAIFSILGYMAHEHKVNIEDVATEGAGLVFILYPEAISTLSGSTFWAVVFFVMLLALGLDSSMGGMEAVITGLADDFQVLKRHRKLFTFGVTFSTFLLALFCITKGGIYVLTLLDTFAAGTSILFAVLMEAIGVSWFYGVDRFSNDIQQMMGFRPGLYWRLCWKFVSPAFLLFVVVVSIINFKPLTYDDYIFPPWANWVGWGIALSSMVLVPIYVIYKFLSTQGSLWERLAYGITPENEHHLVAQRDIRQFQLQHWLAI

Q: For `O=C(Nc1cccc(NC(=O)[C@@H]2CCCN2)c1)c1ccccc1Br`, which inhibition [1] is on record?
A: 4%

Q: With `CCCN(CCC)c1cccc(NC(=O)c2ccccc2Br)c1` as the compound, how does the inhibition [1] read?
A: 13%

Q: For `CCC(C)C(=O)Nc1cccc(NC(=O)c2ccccc2Br)c1` (stereo not drawn), which inhibition [1] is on record?
A: 27%

Q: With `CC(C)CC(=O)Nc1cccc(NC(=O)c2ccccc2Br)c1` as the compound, how does the inhibition [1] read?
A: 82%

Q: Which inhibition [1] does the source give for `O=C(Nc1cccc(NC(=O)C2CCCC2)c1)c1ccccc1Br` here?
A: 65%

Q: With `O=C(Nc1cccc(NC(=O)c2ccccc2Br)c1)c1ccccc1` as the compound, how does the inhibition [1] read?
A: 58%

Q: For `O=C(Nc1cccc(NC(=O)C2CCOC2)c1)c1ccccc1Br` (stereo not drawn), which inhibition [1] is on record?
A: 44%

Q: Which inhibition [1] does the source give for `CCC(O)C(=O)Nc1cccc(NC(=O)c2ccccc2Br)c1` (stereo not drawn) here?
A: 21%

Q: For `CCCCC(=O)Nc1cccc(NC(=O)c2ccccc2Br)c1`, which inhibition [1] is on record?
A: 23%

Q: With `C#CCCC(=O)Nc1cccc(NC(=O)c2ccccc2Br)c1` as the compound, how does the IC50 ([2]; read-out: pIC50 (converted)) read?
A: > 10000 nM

Q: For `CCCNCc1cccc(NC(=O)c2ccccc2Br)c1`, which inhibition [1] is on record?
A: 17%

Q: Which inhibition [1] does the source give for `O=C(Nc1cccc(NC(=O)[C@H]2CCCN2)c1)c1ccccc1Br` here?
A: 63%

Q: With `CC(C)(C)OC(=O)N1CCC[C@H]1C(=O)Nc1cccc(NC(=O)c2ccccc2Br)c1` as the compound, how does the inhibition [1] read?
A: -8%

Q: For `CCOC(=O)Nc1cccc(NC(=O)c2ccccc2Br)c1`, which inhibition [1] is on record?
A: 60%

Q: Which results are given for `CCOC(=O)N[C@@H]1CC[C@@H]2[C@@H](C1)C[C@H]1C(=O)O[C@H](C)[C@H]1[C@H]2/C=C/c1ccc(-c2cccc(F)c2)cn1`?
A: inhibition [3]: > 75%; inhibition [4]: inactive; inhibition [5]: inactive

Q: Which inhibition [1] does the source give for `CC(C)[C@H](O)C(=O)Nc1cccc(NC(=O)c2ccccc2Br)c1` here?
A: 48%

Q: Which inhibition [1] does the source give for `CC(C)[C@@H](O)C(=O)Nc1cccc(NC(=O)c2ccccc2Br)c1` here?
A: 25%

Q: With `O=C(Nc1cccc(NC(=O)C2CCCO2)c1)c1ccccc1Br` (stereo not drawn) as the compound, how does the inhibition [1] read?
A: 42%

Q: Which inhibition [1] does the source give for `O=C(Nc1cccc(NC(=O)c2ccccc2Br)c1)c1ccco1` here?
A: 92%

Q: What about the inhibition [4] of the same compound?
A: inactive

Q: What about the IC50 ([2]; read-out: IC50) of the same compound?
A: 320 nM

Q: And the inhibition [5]?
A: Active

Q: With `CC(C)(C)OC(=O)N1CCC[C@@H]1C(=O)Nc1cccc(NC(=O)c2ccccc2Br)c1` as the compound, how does the inhibition [1] read?
A: 65%

Q: Which inhibition [1] does the source give for `CCCNC(=O)c1cccc(NC(=O)c2ccccc2Br)c1` here?
A: 63%

Q: And the inhibition [6]?
A: 50%

Q: And the IC50 ([2]; read-out: IC50)?
A: 220 nM

Q: With `COCCNc1cccc(NC(=O)c2ccccc2Br)c1` as the compound, how does the inhibition [1] read?
A: 43%

Q: With `CCCCOc1cccc(NC(=O)c2ccccc2Br)c1` as the compound, how does the inhibition [1] read?
A: 57%

Q: With `COCCC(=O)Nc1cccc(NC(=O)c2ccccc2Br)c1` as the compound, how does the inhibition [1] read?
A: 39%

Q: With `COC(=O)Nc1cccc(NC(=O)c2ccccc2Br)c1` as the compound, how does the inhibition [1] read?
A: 42%

Q: For `NC(=O)CC(=O)Nc1cccc(NC(=O)c2ccccc2Br)c1`, which inhibition [1] is on record?
A: 36%

Q: With `CN(C)CC(=O)Nc1cccc(NC(=O)c2ccccc2Br)c1` as the compound, how does the inhibition [1] read?
A: 3%

Q: Which inhibition [1] does the source give for `COC(=O)CC(=O)Nc1cccc(NC(=O)c2ccccc2Br)c1` here?
A: 11%

Q: With `COC(C)C(=O)Nc1cccc(NC(=O)c2ccccc2Br)c1` (stereo not drawn) as the compound, how does the inhibition [1] read?
A: 58%

Q: For `O=C(O)CC(=O)Nc1cccc(NC(=O)c2ccccc2Br)c1`, which inhibition [1] is on record?
A: 37%

Q: For `O=C(CC(F)(F)F)Nc1cccc(NC(=O)c2ccccc2Br)c1`, which inhibition [1] is on record?
A: 88%

Q: And the inhibition [4]?
A: inactive

Q: What about the IC50 ([2]; read-out: IC50) of the same compound?
A: 380 nM

Q: And the inhibition [5]?
A: Active

Q: With `CCC(=O)Nc1cccc(NC(=O)c2ccccc2Br)c1` as the compound, how does the inhibition [1] read?
A: 54%

Q: With `COCC(=O)Nc1cccc(NC(=O)c2ccccc2Br)c1` as the compound, how does the inhibition [1] read?
A: 38%

Q: Which inhibition [7] does the source give for `O=C(Nc1cccc(NC(=O)c2ccccc2Br)c1)c1cocn1` here?
A: 50%

Q: What about the inhibition [1] of the same compound?
A: 82%

Q: And the inhibition [4]?
A: inactive

Q: What about the IC50 ([2]; read-out: IC50) of the same compound?
A: 420 nM

Q: What about the inhibition [5] of the same compound?
A: Active

Q: What does the source list for `O=C(Nc1cccc(NC(=O)c2ccccc2Br)c1)c1cnco1`?
A: CC50 (HepG2): > 150 µM; inhibition (HUVEC (human)): Active; inhibition [1]: 90%; solubility kinetic [8]: 17 µM (≈ 6.57 µg/mL); inhibition [9]: 31%; inhibition [10]: Active; remaining at 1 h [11]: 99%; inhibition [4]: inactive; inhibition at 10 µM (Platelet): 100%; IC50 ([2]; read-out: IC50): 370 nM; Stability [12]: 97%; inhibition [13]: 67%; inhibition [5]: Active; Stability [14]: 32%

Q: For `CCCC(=O)Nc1cccc(NC(=O)c2ccccc2Br)c1`, which Stability [15] is on record?
A: < 1%

Q: What about the CC50 (HepG2) of the same compound?
A: > 150 µM

Q: What about the Stability [16] of the same compound?
A: 79%

Q: And the inhibition (HUVEC (human))?
A: Active

Q: And the solubility kinetic [8]?
A: 24 µM (≈ 8.67 µg/mL)

Q: What about the inhibition [17] of the same compound?
A: 49%

Q: And the remaining at 1 h [11]?
A: 99%

Q: And the inhibition [18]?
A: 32%

Q: What about the inhibition [4] of the same compound?
A: inactive

Q: What about the inhibition at 10 µM (Platelet) of the same compound?
A: 100%

Q: And the IC50 ([2]; read-out: IC50)?
A: 570 nM

Q: And the inhibition [13]?
A: 84%

Q: And the inhibition [5]?
A: Active

Q: For `CCCCNc1cccc(NC(=O)c2ccccc2Br)c1`, which inhibition [1] is on record?
A: 85%

Q: And the inhibition [4]?
A: inactive

Q: What about the inhibition [5] of the same compound?
A: Active
